Assay results reported in ChEMBL document CHEMBL1157296, “Cytotoxic and antimicrobial benzophenones from the leaves of Tovomita longifolia” (2006).
≈ marks a conversion by molar mass, not a printed value. Calls of active or inactive are those of the source. The rule behind the calls is not given here.

Experiments:
Type in all cases: functional
MCF7 = experiment: Cytotoxicity against human MCF7 cells
Method in brief: (§1)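 Human cancer cell lines of breast (MCF-7), CNS (SF-268) and lung (H-460) origin were tested by the Monks et al. method. All three lines were used throughout to monitor fractions and isolated compounds.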

SF-268 = experiment: Cytotoxicity against human SF268 cells; method in brief: as §1
NCI-H460 = experiment: Cytotoxicity against human H460 cells; method in brief: as §1
Pseudomonas aeruginosa = experiment: Antimicrobial activity against Pseudomonas aeruginosa ATCC 27853
[1] = test system: Salmonella enterica subsp. enterica serovar Gallinarum; experiment: Antimicrobial activity against Salmonella gallinarum ATCC 9184
[2] = test system: Mycolicibacterium smegmatis; experiment: Antimicrobial activity against Mycobacterium smegmatis ATCC 607
Staphylococcus aureus = experiment: Antimicrobial activity against Staphylococcus aureus ATCC 6538
Klebsiella pneumoniae = experiment: Antimicrobial activity against Klebsiella pneumoniae ATCC 10031
Candida albicans = experiment: Antimicrobial activity against Candida albicans ATCC 10231
Escherichia coli = experiment: Antimicrobial activity against Escherichia coli ATCC 9637

Compound	Activity (MCF7)	Activity (SF-268)	Activity (NCI-H460)	MIC (Pseudomonas aeruginosa)	GI50 (MCF7)	GI50 (SF-268)	MIC [1]	MIC [2]	MIC (Staphylococcus aureus)	MIC (Klebsiella pneumoniae)	Activity (Candida albicans)	GI50 (NCI-H460)	Activity (Escherichia coli)	Activity (Pseudomonas aeruginosa)	Activity [1]	Activity (Staphylococcus aureus)	MIC (Escherichia coli)	Activity [2]	Activity (Klebsiella pneumoniae)
C=C(C)[C@H](O)CC/C(C)=C/Cc1c(O)cc(O)c(C(=O)c2ccccc2)c1O	inactive	inactive	inactive	–	–	–	–	–	–	–	–	–	–	–	–	–	–	–	–
CC1(C)CCC[C@]2(C)Oc3c(c(O)cc(O)c3C(=O)c3ccccc3)C[C@@H]12	–	–	–	12.5 µg/mL (≈ 34.1 µM)	1.8 µg/mL (≈ 4.91 µM)	1.7 µg/mL (≈ 4.64 µM)	12.5 µg/mL (≈ 34.1 µM)	6.25 µg/mL (≈ 17.1 µM)	12.5 µg/mL (≈ 34.1 µM)	6.25 µg/mL (≈ 17.1 µM)	inactive	2.1 µg/mL (≈ 5.73 µM)	inactive	–	–	–	–	–	–
CC(C)=CCC[C@]1(C)Oc2c(c(O)cc(O)c2C(=O)c2ccccc2)C[C@@H]1O	–	–	–	–	6.8 µg/mL (≈ 17.8 µM)	5.6 µg/mL (≈ 14.6 µM)	–	25 µg/mL (≈ 65.4 µM)	–	25 µg/mL (≈ 65.4 µM)	inactive	6.5 µg/mL (≈ 17 µM)	inactive	inactive	inactive	inactive	–	–	–
CN[C@@H]1[C@H](O[C@H]2[C@H](O[C@H]3[C@H](O)[C@@H](O)[C@H](N=C(N)N)[C@@H](O)[C@@H]3N=C(N)N)O[C@@H](C)[C@]2(O)C=O)O[C@@H](CO)[C@H](O)[C@H]1O.CN[C@@H]1[C@H](O[C@H]2[C@H](O[C@H]3[C@H](O)[C@@H](O)[C@H](N=C(N)N)[C@@H](O)[C@@H]3N=C(N)N)O[C@@H](C)[C@]2(O)C=O)O[C@@H](CO)[C@H](O)[C@H]1O.O=S(=O)(O)O.O=S(=O)(O)O.O=S(=O)(O)O [STREPTOMYCIN SULFATE]	–	–	–	1.56 µg/mL	–	–	3.12 µg/mL	12.5 µg/mL	12.5 µg/mL	3.12 µg/mL	inactive	–	–	–	–	–	6.25 µg/mL	–	–
C[C@@H]1[C@H](O)[C@@H](C)/C=C/C=C/C=C/C=C/C=C/C=C/C=C/[C@H](O[C@@H]2O[C@H](C)[C@@H](O)[C@H](N)[C@@H]2O)C[C@@H]2O[C@](O)(C[C@@H](O)C[C@@H](O)[C@H](O)CC[C@@H](O)C[C@@H](O)CC(=O)O[C@H]1C)C[C@H](O)[C@H]2C(=O)O	–	–	–	–	–	–	–	–	–	–	–	–	inactive	inactive	inactive	inactive	–	inactive	inactive
COc1cccc2c1C(=O)c1c(O)c3c(c(O)c1C2=O)C[C@@](O)(C(=O)CO)C[C@@H]3O[C@H]1C[C@H](N)[C@H](O)[C@H](C)O1 [DOXORUBICIN]	–	–	–	–	0.38 µg/mL (≈ 0.699 µM)	0.5 µg/mL (≈ 0.92 µM)	–	–	–	–	–	0.42 µg/mL (≈ 0.773 µM)	–	–	–	–	–	–	–
CC(C)=CCC/C(C)=C/COc1cc(O)c(C(=O)c2ccccc2)c(O)c1	–	–	–	–	4.8 µg/mL (≈ 13.1 µM)	2 µg/mL (≈ 5.46 µM)	–	12.5 µg/mL (≈ 34.1 µM)	12.5 µg/mL (≈ 34.1 µM)	–	inactive	4.4 µg/mL (≈ 12 µM)	inactive	inactive	inactive	–	–	–	inactive
CC(C)=CCC/C(C)=C/Cc1c(O)cc(O)c(C(=O)c2ccccc2)c1O	inactive	inactive	inactive	–	–	–	–	50 µg/mL (≈ 136 µM)	–	–	inactive	–	inactive	inactive	inactive	inactive	–	–	inactive
C=C(CCC=C(C)C)[C@H](O)Cc1c(O)cc(O)c(C(=O)c2ccccc2)c1O	–	–	–	–	6.7 µg/mL (≈ 17.5 µM)	6.5 µg/mL (≈ 17 µM)	–	–	–	–	–	7.8 µg/mL (≈ 20.4 µM)	–	–	–	–	–	–	–
